The source of these data is ChEMBL document CHEMBL1126608.

In experiment [1] the target is T1, Muscarinic acetylcholine receptor M2 (Homo sapiens) (UniProt P08172).
T1 sequence (whole entry): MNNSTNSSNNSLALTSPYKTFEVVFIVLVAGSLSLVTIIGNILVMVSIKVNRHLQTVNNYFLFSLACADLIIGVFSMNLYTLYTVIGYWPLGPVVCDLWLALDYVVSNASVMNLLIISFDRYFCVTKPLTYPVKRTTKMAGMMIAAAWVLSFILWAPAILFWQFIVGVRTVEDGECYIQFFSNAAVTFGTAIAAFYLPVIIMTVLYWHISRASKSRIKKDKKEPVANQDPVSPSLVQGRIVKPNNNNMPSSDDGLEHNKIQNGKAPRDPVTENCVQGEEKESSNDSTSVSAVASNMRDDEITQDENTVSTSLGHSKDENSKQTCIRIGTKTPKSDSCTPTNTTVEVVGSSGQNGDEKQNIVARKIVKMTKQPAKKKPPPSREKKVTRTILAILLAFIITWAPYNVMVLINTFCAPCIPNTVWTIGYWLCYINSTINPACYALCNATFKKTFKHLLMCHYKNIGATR
Kind of experiment: Antagonist activity against muscarinic M2 receptor from guinea pig atria. The settings on record: Cavia porcellus; target entry is the homologue from another species. It is filed as functional. The method in brief: (§1)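 Isolated guinea pig right atria in Krebs-Henseleit buffer; cumulative carbachol concentration-rate response curves before and after at least three increasing antagonist concentrations (5-min preincubation). Responses as % of maximal carbachol-induced rate inhibition without antagonist.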

Experiment [2] has as its target Muscarinic acetylcholine receptor M3 (Cavia porcellus) (UniProt Q8VH26). The experiment in a line: Antagonist activity against muscarinic M3 receptor from guinea pig ileum. Format: functional, tissue-based. The method in brief:
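Longitudinal guinea pig ileum strips suspended in oxygenated Krebs buffer; carbachol concentration-response curves with or without at least three increasing antagonist concentrations (5-min preincubation). Contraction as % of maximal carbachol response without antagonist.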

The target of experiment [3] is T2, Muscarinic acetylcholine receptor (Homo sapiens) (UniProt P20309+P08173+P11229+P08172+P08912). Conditions: Cavia porcellus.
The target of experiment [4] is T2, Muscarinic acetylcholine receptor (Homo sapiens). The experiment in a line: In vivo antimuscarinic activity to decrease carbachol-stimulated salivation in guinea pig. Format: functional, organism-based. Conditions: Cavia porcellus; target entry is the homologue from another species. The method in brief:
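Guinea pigs dosed sc with various antagonist doses; 30 min later carbachol 0.1 mg/kg ip; ability to respond to agonist scored 5-10 min afterwards.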

In experiment [5] the target is T1, Muscarinic acetylcholine receptor M2 (Homo sapiens). Kind of experiment: Antagonist activity against muscarinic M2 receptor from guinea pig atria; Non competitive. It is filed as functional. Conditions: Cavia porcellus; filed as antagonist; target entry is the homologue from another species. In short, it runs like this:
as §1

Where only a bound is given, the exact number is not on record here.

For orientation: Kb means the affinity of an antagonist, worked out from how it opposes an agonist. Lower therefore signals a more potent antagonist. The ED50 is the dose that gives a 50% effect, or the effect in half of the subjects. A lower ED50 goes with greater potency.
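Throughout, for ID50: in vivo guinea pig assay: antimuscarinic effect measured as reduced salivation after carbachol stimulation.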

Sequence of Muscarinic acetylcholine receptor M3 (Cavia porcellus) (Q8VH26 1-587): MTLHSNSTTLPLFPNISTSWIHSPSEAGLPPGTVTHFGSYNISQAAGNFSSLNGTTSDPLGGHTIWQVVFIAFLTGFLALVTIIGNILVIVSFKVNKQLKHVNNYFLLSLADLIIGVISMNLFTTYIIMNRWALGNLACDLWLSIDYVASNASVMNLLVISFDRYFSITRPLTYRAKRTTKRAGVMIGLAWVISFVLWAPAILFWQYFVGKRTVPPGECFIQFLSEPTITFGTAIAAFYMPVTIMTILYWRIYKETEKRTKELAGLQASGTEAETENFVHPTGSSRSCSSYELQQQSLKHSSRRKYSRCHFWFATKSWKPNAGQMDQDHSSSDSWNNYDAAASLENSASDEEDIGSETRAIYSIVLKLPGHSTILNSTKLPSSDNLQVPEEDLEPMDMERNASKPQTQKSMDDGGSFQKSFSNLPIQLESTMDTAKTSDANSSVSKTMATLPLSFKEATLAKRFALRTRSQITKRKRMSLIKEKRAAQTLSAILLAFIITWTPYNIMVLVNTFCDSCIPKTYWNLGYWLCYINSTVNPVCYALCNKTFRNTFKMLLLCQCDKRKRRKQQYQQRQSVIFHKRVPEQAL

Regarding `Cc1ccccc1CN1CCN(CC(=O)C(O)(c2ccccc2)C2CCC2)CC1` (stereo not given), the Kb in experiment [1] is greater than 1 µM; in experiment [2], 0.199 µM.

For `CN1CCN(CC(=O)C(O)(c2ccccc2)C2CCC2)CC1` (stereo not given), the Kb in experiment [1] was found to be 0.079 µM; in experiment [2], 0.013 µM. Further, the ID50 in experiment [3] was found to be 0.72 mg/kg.

For the compound `O=C(CN1CCN(Cc2ccccc2)CC1)C(O)(c1ccccc1)c1ccccc1`, the Kb was 1.46 µM in experiment [1] and 0.006 µM in experiment [2]. The same compound showed an ID50 in experiment [3] greater than 100 mg/kg.

For the compound `CN(C)CCNCC(=O)C(O)(c1ccccc1)C1CCCCC1` (stereo not given), in experiment [4], the 50% effect level (ED50) was put at a dose of 0.13 mg/kg. The Kb came to 0.216 µM in experiment [1] and 0.0055 µM in experiment [2].

In the case of `O=C(CN1CCN(Cc2ccccc2)CC1)C(O)(c1ccccc1)C1CCCC1` (stereo not given), the results for the antagonist equilibrium constant (Kb) in experiment [1] and in experiment [2] were 0.078 µM and 0.0026 µM, respectively. In experiment [3], this compound had an ID50 of 0.24 mg/kg.

On to `C=CCCN1CCN(CC(=O)C(O)(c2ccccc2)C2CCC2)CC1` (stereo not given), for which the figures for the Kb entry in experiment [5] and in experiment [2] were “Non-competitive antagonist” and 0.0356 µM, respectively. Further, the ID50 in experiment [3] was 27.2 mg/kg.

Regarding `O=C(CN1CCN(C/C=C\c2ccccc2)CC1)C(O)(c1ccccc1)C1CCC1` (stereo not given), the values for the Kb in experiment [1] and in experiment [2] were 0.0023 µM and 0.00992 µM, respectively. For the same compound, the ID50 in experiment [3] is 1.2 mg/kg.

`C#CCN1CCN(CC(=O)C(O)(c2ccccc2)C2CCCCC2)CC1` (stereo not given): the figures for the antagonist dissociation constant (Kb) in experiment [1] and in experiment [2] were 5.67 µM and 0.26 µM, respectively.

For the compound `O=C(CN1CCN(CCc2ccccc2)CC1)C(O)(c1ccccc1)C1CCC1` (stereo not given), the results for the Kb in experiment [1] and in experiment [2] were greater than 1 µM and 0.302 µM, respectively.

Turning to `O=C(CN1CCN(Cc2ccc(Cl)cc2)CC1)C(O)(c1ccccc1)C1CCC1` (stereo not given), the Kb in experiment [1] amounted to 0.515 µM; in experiment [2], 0.016 µM. In experiment [3], the ID50 worked out at 9.8 mg/kg.

As for `CN1CCN(CC(=O)C(O)(c2ccccc2)C2CCCCC2)CC1` (stereo not given), it took a dose of 1.84 mg/kg to reach the 50% effect level in experiment [4] (ED50). Moreover, the Kb in experiment [1] turned out to be 0.21 µM; in experiment [2], 0.015 µM.

`C=CCN1CCN(CC(=O)C(O)(c2ccccc2)C2CCC2)CC1` (stereo not given): the Kb was determined as 0.299 µM in experiment [1] and 0.06 µM in experiment [2]. The same compound displayed an ID50 in experiment [3] of 20.4 mg/kg.

With `CC(C)=CCN1CCN(CC(=O)C(O)(c2ccccc2)C2CCC2)CC1` (stereo not given), the values for the Kb in experiment [1] and in experiment [2] were 0.305 µM and 0.022 µM, respectively. In experiment [3], the ID50 turned out to be 4.9 mg/kg.

Consider `O=C(CN1CCN(Cc2ccco2)CC1)C(O)(c1ccccc1)C1CCC1` (stereo not given), for which the values for the Kb in experiment [1] and in experiment [2] were greater than 30 µM and 0.75 µM, respectively.

Regarding `O=C(CN1CCN(c2ccc([N+](=O)[O-])cc2)CC1)C(O)(c1ccccc1)C1CCC1` (stereo not given), the Kb in experiment [1] and in experiment [2] was greater than 10 µM in each case.

With `O=C(CN1CCN(Cc2ccc3c(c2)OCO3)CC1)C(O)(c1ccccc1)C1CCC1` (stereo not given), it took a dose of 4 mg/kg to reach the 50% effect level in experiment [4] (ED50). Further, the Kb in experiment [1] worked out at 0.045 µM; in experiment [2], 0.008 µM.

For `O=C(CN1CCC(O)CC1)C(O)(c1ccccc1)C1CCC1` (stereo not given), the Kb in experiment [1] was 2.34 µM; in experiment [2] it was 0.472 µM.

In the case of `O=C(CN1CCN(CC(=O)C(O)(c2ccccc2)C2CCC2)CC1)N1CCCC1` (stereo not given), the Kb was greater than 3 µM in experiment [1] and 0.21 µM in experiment [2].

For the compound `O=C(CN1CCC(N2CCCC2)CC1)C(O)(c1ccccc1)C1CCC1` (stereo not given), the Kb in experiment [1] is 2.44 µM; in experiment [2], greater than 10 µM.

For `Cc1ccc(CN2CCN(CC(=O)C(O)(c3ccccc3)C3CCC3)CC2)cc1` (stereo not given), the Kb turned out to be 0.082 µM in experiment [1] and 0.011 µM in experiment [2]. Moreover, the ID50 in experiment [3] turned out to be 8.4 mg/kg.

As to `CCOC(=O)N1CCN(CC(=O)C(O)(c2ccccc2)C2CCCCC2)CC1` (stereo not given), the Kb in experiment [1] was greater than 30 µM; in experiment [2], greater than 10 µM.

For the compound `O=C(CN1CCN(C2CCC2)CC1)C(O)(c1ccccc1)C1CCC1` (stereo not given), the Kb in experiment [1] stood at 1.8 µM; in experiment [2], 0.23 µM. The ID50 in experiment [3] amounted to 18.3 mg/kg.

As to `O=C(CN1CCN(CC(=O)C(O)(c2ccccc2)C2CCC2)CC1)C(O)(c1ccccc1)C1CCC1` (stereo not given), the Kb in experiment [1] was greater than 1 µM; in experiment [2], 0.207 µM.

Consider `O=C(CN1CCN(C(c2ccccc2)c2ccccc2)CC1)C(O)(c1ccccc1)C1CCC1` (stereo not given), for which the Kb in experiment [1] is greater than 100 µM; in experiment [2] it was greater than 10 µM.

For the compound `C=CCN1CCN(CC(=O)C(O)(c2ccccc2)C2CCCCC2)CC1` (stereo not given), the Kb in experiment [1] was determined as 0.425 µM; in experiment [2], 0.0256 µM. This compound had an ID50 in experiment [3] of 21 mg/kg.

`C=C(C)CN1CCN(CC(=O)C(O)(c2ccccc2)C2CCC2)CC1` (stereo not given) returned an ED50 in experiment [4] of 17 mg/kg. In addition, the Kb amounted to 0.551 µM in experiment [1] and 0.1 µM in experiment [2].

Regarding `O=C(CN1CCC(N2CCCC2)CC1)C(O)(c1ccccc1)C1CCCCC1` (stereo not given), the Kb in experiment [1] was 4.51 µM; in experiment [2] it was 0.349 µM.

Regarding `O=C(CN1CCN(Cc2cccs2)CC1)C(O)(c1ccccc1)C1CCC1` (stereo not given), the results for the Kb in experiment [1] and in experiment [2] were 0.491 µM and 0.0438 µM, respectively. Besides, in experiment [3], the ID50 amounted to 25 mg/kg.

In the case of `O=C(CN1CCNCC1)C(O)(c1ccccc1)C1CCC1` (stereo not given), the values for the Kb in experiment [1] and in experiment [2] were 0.94 µM and 0.087 µM, respectively. The ID50 in experiment [3] stood at 1.65 mg/kg.

Regarding `COc1cccc(CN2CCN(CC(=O)C(O)(c3ccccc3)C3CCC3)CC2)c1` (stereo not given), the figures for the Kb in experiment [1] and in experiment [2] were 0.136 µM and 0.017 µM, respectively.

Consider `N#CCN1CCN(CC(=O)C(O)(c2ccccc2)C2CCC2)CC1` (stereo not given), for which the Kb in experiment [1] is greater than 30 µM; in experiment [2], 2.71 µM. In experiment [3], this compound came in with an ID50 of 35.7 mg/kg.

As for `COc1ccccc1N1CCN(CC(=O)C(O)(c2ccccc2)C2CCC2)CC1` (stereo not given), the Kb in experiment [1] and in experiment [2] was greater than 10 µM throughout.

Regarding `O=C(CN1CCN(c2ccccc2)CC1)C(O)(c1ccccc1)C1CCC1` (stereo not given), the figures for the Kb in experiment [1] and in experiment [2] were greater than 30 µM and 0.624 µM, respectively.

On to `O=C(CN1CCN(Cc2cccc(Cl)c2)CC1)C(O)(c1ccccc1)C1CCC1` (stereo not given), for which the antagonist equilibrium constant (Kb) in experiment [1] worked out at 0.38 µM; in experiment [2] it was 0.027 µM. For the same compound, in experiment [3], the ID50 was found to be 8.3 mg/kg.

With `CCOc1ccccc1N1CCN(CC(=O)C(O)(c2ccccc2)C2CCC2)CC1` (stereo not given), the Kb in experiment [1] and in experiment [2] was greater than 10 µM in each case.

In experiment [4], `O=C(CN1CCN(CCO)CC1)C(O)(c1ccccc1)C1CCCCC1` (stereo not given) returned an ED50 greater than 10 mg/kg. Besides, the Kb in experiment [1] came out at 0.53 µM; in experiment [2], 0.053 µM.

With `O=C(CN1CCN(CCO)CC1)C(O)(c1ccccc1)C1CCC1` (stereo not given), the results for the Kb in experiment [1] and in experiment [2] were 2.35 µM and 0.185 µM, respectively. In experiment [3], this compound gave an ID50 of 4.93 mg/kg.

For the compound `COc1ccc(CN2CCN(CC(=O)C(O)(c3ccccc3)C3CCC3)CC2)cc1` (stereo not given), the values for the antagonist dissociation constant (Kb) in experiment [1] and in experiment [2] were 0.263 µM and 0.0279 µM, respectively. The same compound returned an ID50 in experiment [3] of 10.8 mg/kg.

Turning to `O=C(CN1CCN(Cc2ccccc2)CC1)C(O)(c1ccccc1)C1CC1` (stereo not given), the Kb in experiment [1] was 0.225 µM; in experiment [2], 0.024 µM. In experiment [3], the ID50 is 9.9 mg/kg.

In the case of `O=C(CN1CCN(Cc2ccccc2Cl)CC1)C(O)(c1ccccc1)C1CCC1` (stereo not given), the Kb in experiment [1] is greater than 10 µM; in experiment [2], 0.056 µM.

As to `CC(C)CC(O)(C(=O)CN1CCN(Cc2ccccc2)CC1)c1ccccc1` (stereo not given), the Kb is greater than 3 µM in experiment [1] and 0.171 µM in experiment [2]. The compound further gave an ID50 in experiment [3] of 43.4 mg/kg.

In the case of `O=C(CN1CCN(Cc2ccc([N+](=O)[O-])cc2)CC1)C(O)(c1ccccc1)C1CCC1` (stereo not given), the Kb was determined as 2.69 µM in experiment [1] and 0.105 µM in experiment [2]. This compound came in with an ID50 in experiment [3] of 21 mg/kg.

In the case of `CCCN1CCN(CC(=O)C(O)(c2ccccc2)C2CCC2)CC1` (stereo not given), the Kb was determined as 1.19 µM in experiment [1] and 0.673 µM in experiment [2]. This compound returned an ID50 in experiment [3] of 31.1 mg/kg.

On to `O=C(CN1CCN(Cc2ccccc2)CC1)C(O)(c1ccccc1)C1CCCCC1` (stereo not given), for which the Kb in experiment [1] was 0.282 µM; in experiment [2], 0.012 µM. This compound came in with an ID50 in experiment [3] of 4.38 mg/kg.
